Values after ≈ are worked out from the molar mass of the structure shown.
Experiments:
P388 = experiment: Cytotoxicity against mouse P388 cells by sulforhodamine B method; format: functional
How it was run: (§1)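 Sulforhodamine B assay, with growth inhibition read as reduced formation of cellular protein.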

BXPC-3 = experiment: Growth inhibition of human BxPC3 cells by sulforhodamine B method; format: functional; how it was run: as §1
SF-295 = experiment: Growth inhibition of human SF295 cells by sulforhodamine B method; format: functional; how it was run: as §1
NCI-H460 = experiment: Growth inhibition of human NCI-H460 cells by sulforhodamine B method; format: functional; how it was run: as §1
DU-145 = experiment: Growth inhibition of human DU145 cells by sulforhodamine B method; format: functional; how it was run: as §1
Neisseria gonorrhoeae = experiment: Antimicrobial activity against Neisseria gonorrhoeae ATCC 49226 by broth microdilution assay; format: functional
How it was run: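 Screened by broth microdilution following NCCLS guidelines for bacteria grown aerobically. Each assay was repeated at least twice, on separate days.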

Enterococcus faecalis = experiment: Antimicrobial activity against Enterococcus faecalis ATCC 29212 by broth microdilution assay; format: functional
How it was run: (§2)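 Broth microdilution following NCCLS standards: M7-A5 for aerobic bacteria and M27-A2 for yeasts. Each assay was repeated at least twice on separate days.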

MCF7 [1] = experiment: Growth inhibition of human MCF7 after 48 hrs by sulforhodamine B method; format: functional, cell-based; conditions: MCF7, 48 h; how it was run: as §1
[2] = Solubility in water; format: physicochemical
Bos taurus [3] = species: Bos taurus; experiment: Displacement of [3H]colchicine from bovine tubulin at 2 uM
How it was run: (§3)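 Bovine brain tubulin at 0.1 mg/mL (1.0 µM) incubated with 5.0 µM [3H]colchicine and inhibitor at the stated concentration. Read-out is inhibition of radiolabel binding to tubulin, in % ± SD.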

Bos taurus [4] = species: Bos taurus; experiment: Displacement of [3H]vinblastine from bovine tubulin at 10 uM
How it was run: (§4)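 Bovine brain tubulin at 0.5 mg/mL (5.0 µM) with 5 µM [3H]vinblastine and inhibitor as stated, in 0.5 mM MgCl2, 0.1 M MES pH 6.9 and 4% (v/v) DMSO. Incubated 30 min at 20–22 °C. Bound label separated by centrifugal gel filtration on syringe columns at 2,000 rpm; result is % inhibition ± SD.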

Bos taurus [5] = species: Bos taurus; experiment: Displacement of [3H]vinblastine from bovine tubulin at 80 uM; how it was run: as §4
[6] = Inhibition of bovine brain tubulin assembly; parameters: species or system Bos taurus
How it was run: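 Bovine brain tubulin at 1.0 mg/mL (10 µM) assembled with varying inhibitor concentrations. IC50 reported in µM ± SD.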

Bos taurus [7] = species: Bos taurus; experiment: Displacement of [3H]colchicine from bovine tubulin at 50 uM; how it was run: as §3
MCF7 [8] = experiment: Increase in mitotic index in human MCF7 cells at 10 times the IC50 concentration after 16 hrs; format: functional
How it was run: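 MCF-7 cells grown with drug for 16 h, then DNA stain added. Result is the percentage of cells in mitosis.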

Cryptococcus neoformans = experiment: Antimicrobial activity against Cryptococcus neoformans ATCC 90112 by broth microdilution assay; format: functional; how it was run: as §2
Streptococcus pneumoniae = experiment: Antimicrobial activity against Streptococcus pneumoniae ATCC 6303 by broth microdilution assay; format: functional; how it was run: as §2

| SMILES | GI50 (P388) | GI50 (BXPC-3) | GI50 (SF-295) | GI50 (NCI-H460) | GI50 (DU-145) | GI50 (MCF7 [1]) | also measured |
| --- | --- | --- | --- | --- | --- | --- | --- |
| COc1ccc(/C=C\c2cc(OC)c3c(c2)OCO3)cc1NC(=O)[C@@H](N)Cc1ccc(OP(=O)(O)O)cc1 | > 10 µg/mL | > 1 µg/mL | > 1 µg/mL | > 1 µg/mL | > 1 µg/mL | > 1 µg/mL | MIC (Neisseria gonorrhoeae): 0.125 µg/mL (≈ 0.23 µM); MIC (Enterococcus faecalis): 16 µg/mL (≈ 29.5 µM) |
| COc1ccc(/C=C\c2cc(OC)c3c(c2)OCO3)cc1NC(=O)[C@H](Cc1ccc(OC(C)(C)C)cc1)NC(=O)OCc1ccccc1 | 0.38 µg/mL (≈ 0.582 µM) | 0.049 µg/mL (≈ 0.0751 µM) | 0.44 µg/mL (≈ 0.674 µM) | 0.41 µg/mL (≈ 0.628 µM) | 0.39 µg/mL (≈ 0.597 µM) | 0.36 µg/mL (≈ 0.552 µM) |  |
| COc1ccc(/C=C\c2cc(OC)c3c(c2)OCO3)cc1NC(=O)[C@@H](N)CC(=O)[O-].[Na+] | 0.361 µg/mL | 0.38 µg/mL | 0.25 µg/mL | 0.3 µg/mL | 0.33 µg/mL | 0.51 µg/mL | solubility [2]: < 100 µg/mL |
| COc1ccc(/C=C\c2cc(OC)c3c(c2)OCO3)cc1N |  |  |  |  |  |  | Activity (Bos taurus [3]): 85%; Activity (Bos taurus [4]): 0%; Activity (Bos taurus [5]): 0% |
| CC[C@H](C)[C@@H]([C@@H](CC(=O)N1CCC[C@H]1[C@H](OC)[C@@H](C)C(=O)Nc1cc(/C=C\c2cc(OC)c3c(c2)OCO3)ccc1OC)OC)N(C)C(=O)[C@@H](NC(=O)[C@H](C(C)C)N(C)C)C(C)C | < 0.01 µg/mL | 0.048 µg/mL (≈ 0.0545 µM) | 0.0031 µg/mL (≈ 0.00352 µM) | 0.025 µg/mL (≈ 0.0284 µM) | 0.02 µg/mL (≈ 0.0227 µM) | 0.032 µg/mL (≈ 0.0364 µM) | IC50 [6]: 1300 nM; Activity (Bos taurus [7]): 30%; Activity (Bos taurus [4]): 48%; Activity (Bos taurus [5]): 87%; Activity (MCF7 [8]): 57% |
| COc1ccc(/C=C\c2cc(OC)c3c(c2)OCO3)cc1NC(=O)[C@H](Cc1ccc(OP(=O)(OCc2ccccc2)OCc2ccccc2)cc1)NC(=O)OCc1ccccc1 | 0.133 µg/mL (≈ 0.155 µM) | > 10 µg/mL | > 10 µg/mL | > 10 µg/mL | > 10 µg/mL | > 10 µg/mL | MIC (Enterococcus faecalis): 64 µg/mL (≈ 74.7 µM) |
| COc1ccc(/C=C\c2cc(OC)c3c(c2)OCO3)cc1NC(=O)[C@H](Cc1ccc(OP(=O)(OCc2ccccc2)OCc2ccccc2)cc1)NP(=O)(OCc1ccccc1)OCc1ccccc1 | 10 µg/mL (≈ 10.2 µM) |  |  |  |  |  |  |
| CC[C@H](C)[C@@H]([C@@H](CC(=O)N1CCC[C@H]1[C@H](OC)[C@@H](C)C(=O)O)OC)N(C)C(=O)[C@@H](NC(=O)[C@H](C(C)C)N(C)C)C(C)C |  |  |  |  |  |  | Activity (Bos taurus [7]): 5.2%; Activity (Bos taurus [5]): 87% |
| COc1ccc(/C=C\c2cc(OC)c3c(c2)OCO3)cc1NC(=O)[C@H](Cc1ccc(OP(=O)([O-])O)cc1)NP(=O)(O)O.[Na+] | 0.27 µg/mL | 18.6 µg/mL | > 1 µg/mL | > 1 µg/mL | > 1 µg/mL | 1.3 µg/mL | MIC (Neisseria gonorrhoeae): 4 µg/mL |
| COc1ccc(/C=C\c2cc(OC)c(OC)c(OC)c2)cc1O [COMBRETASTATIN A4] |  |  |  |  |  |  | Activity (Bos taurus [3]): 98%; Activity (Bos taurus [4]): 0%; Activity (Bos taurus [5]): 0% |
| COc1ccc(/C=C\c2cc(OC)c3c(c2)OCO3)cc1NC(=O)[C@H](CC(=O)OC(C)(C)C)NC(=O)OC(C)(C)C | 0.385 µg/mL (≈ 0.675 µM) | 3.4 µg/mL (≈ 5.96 µM) | 2.4 µg/mL (≈ 4.21 µM) | 1.7 µg/mL (≈ 2.98 µM) | 2.3 µg/mL (≈ 4.03 µM) | 3 µg/mL (≈ 5.26 µM) |  |
| COc1ccc(/C=C\c2cc(OC)c3c(c2)OCO3)cc1NC(=O)[C@H](C)[C@@H](OC)[C@@H]1CCCN1C(=O)OC(C)(C)C | 0.225 µg/mL (≈ 0.396 µM) | 0.58 µg/mL (≈ 1.02 µM) | 0.53 µg/mL (≈ 0.932 µM) | 0.75 µg/mL (≈ 1.32 µM) | 1.9 µg/mL (≈ 3.34 µM) | 0.38 µg/mL (≈ 0.668 µM) | MIC (Cryptococcus neoformans): 64 µg/mL (≈ 113 µM) |
| COc1ccc(/C=C\c2cc(OC)c3c(c2)OCO3)cc1NC(=O)[C@@H](N)Cc1ccc(O)cc1.Cl | 0.0329 µg/mL | 0.064 µg/mL | 0.064 µg/mL | 0.096 µg/mL | 0.08 µg/mL | 0.041 µg/mL | solubility [2]: < 100 µg/mL |
| CC[C@H](C)[C@@H]([C@@H](CC(=O)N1CCC[C@H]1[C@H](OC)[C@@H](C)C(=O)N[C@@H](Cc1ccccc1)c1nccs1)OC)N(C)C(=O)[C@@H](NC(=O)[C@H](C(C)C)N(C)C)C(C)C [DOLASTATIN-10] |  |  |  |  |  |  | Activity (Bos taurus [4]): 96% |
| COc1ccc(/C=C\c2cc(OC)c3c(c2)OCO3)cc1NC(=O)[C@H](C)[C@@H](OC)[C@@H]1CCCN1.O=C(O)C(F)(F)F | 0.0263 µg/mL | 0.23 µg/mL | 0.054 µg/mL | 0.062 µg/mL | 0.26 µg/mL | 0.07 µg/mL | MIC (Cryptococcus neoformans): 64 µg/mL; MIC (Neisseria gonorrhoeae): 16 µg/mL; MIC (Streptococcus pneumoniae): 8 µg/mL; MIC (Enterococcus faecalis): 32 µg/mL |

From ChEMBL document CHEMBL1141770, “Antineoplastic agents. 515. Synthesis of human cancer cell growth inhibitors derived from 3,4-methylenedioxy-5,4'-dimethoxy-3'-amino-Z-stilbene” (J Nat Prod, 2005)
